# Laboratory results taken from ChEMBL document CHEMBL4513216, “Probing the Open Global Health Chemical Diversity Library for Multistage-Active Starting Points for Next-Generation Antimalarials” (ACS Infect Dis, 2020).
# Test: Toxicity liver stage against HepG2, at 10uM
# Format: cell-based
# Design: test concentration 10 uM, cell line HepG2-A16-CD81EGFP
# Settings: human, HepG2-A16-CD81EGFP cells; read-out: INHIBITION
# Summary of the method: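 Uninfected HepG2-A16-CD81EGFP cells, 3 × 10^3 per well, 1536-well, plated on prespotted compound at 10 μM final, parasite-free screening media added to match infected plates; puromycin 10 μM positive, DMSO 0.5% negative; run in parallel with 48 h PbLuc assay at 37 °C, 5% CO2; viability by CellTiter-Glo luminescence, normalized to controls.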
row,Structure (SMILES),cytotoxicity at 10 µM [%]
1,Cc1ccc(CNC(=O)C2CCN(C(=O)c3ccco3)CC2)n1C,2.46
2,COCCOc1ccnc(-c2noc([C@@H]3CCCN3C3CCC3)n2)c1,-8.46
3,O=C(NCC1(O)CCc2ccccc21)Nc1ccc2c(c1)OCO2 (stereo not given),-11.2
4,CCN1C(=O)C[C@@H]2[C@@H]1CCN2S(=O)(=O)c1ccc(OC)cc1,0.434
5,O=C(C1CCC1)N1C[C@H]2CNC[C@H]2C1,-4.1
6,CCCS(=O)(=O)N1CCOC2(CCCN(c3ncc(F)cn3)C2)C1 (stereo not given),8.22
7,CCOC[C@@H]1CC[C@H]2[C@H](CCN2C(=O)c2cnccn2)O1,-10.6
8,CC(=O)N1CC[C@@H]2CN(Cc3cccc(Cl)c3)S(=O)(=O)[C@@H]2CC1,-10.8
9,O=C(C1CCC1)N1CCC2(COCc3cnc(-c4cccnc4)nc32)C1 (stereo not given),3.5
10,CNc1nc2c(s1)C(c1ccc(F)cc1Cl)CC(=O)N2 (stereo not given),4.12
11,O=C(NCCCN1CCOCC1)c1ccn(COc2ccc(F)cc2)n1,7.16
12,O=C1CCOC[C@]2(CN(Cc3ccccc3)C[C@H]2c2cccc(F)c2)N1,-0.0186
13,Cc1cc(C(=O)N[C@@H]2CCC[C@@H](N3CCOCC3)[C@@H]2O)no1,-1.61
14,NC(=O)c1ccccc1Oc1cnc(C2CCCN2)cn1 (stereo not given),0.288
15,O=C(c1cnccn1)N1CCCC(Cc2cncc3ccccc23)C1 (stereo not given),-31.4
16,c1ccc(-c2cc(CNCCCN3CCCCC3)c3nnnn3c2)cc1,-30.6
17,Cc1cc(C(N)=O)nc(C2(C)CCCN2Cc2cnn(C)c2C)n1 (stereo not given),-20.6
18,CCC(=O)N(CC(N)=O)Cc1cccc(Oc2ccccc2)c1,9.66
19,CCC(CC)(CN)NC(C)c1ccccc1 (stereo not given),4.02
20,COCCCN(C)C(=O)c1nnn(-c2ccccc2Cl)c1C,9.38
21,COC(=O)[C@H](C)NC(=O)Cc1c(C)nc2cc(=O)[nH]n2c1C,-1.51
22,CC(C)(C)CN(CCC#N)C(=O)c1cccc(CN2CCCC2)c1,0.234

row,Structure (SMILES),cytotoxicity at 10 µM [%]
1,O=C(c1cccc(F)c1)N(CCCO)S(=O)(=O)c1cccs1,3.51
2,CN(C1CCCCC1)S(=O)(=O)N1CCN(Cc2ccon2)CC1,6.75
3,Cc1ccc(=O)n(Cc2csc(N(C)C3CC3)n2)n1,4.09
4,Cc1nc(CN2CCCC2C(=O)OCc2ccccc2)oc1C (stereo not given),-1.86
5,CSC1(CNC(=O)c2ccn(-c3ccccc3F)n2)CCOCC1,0.243
6,O=C(c1cccc(NCc2cccc(F)c2)c1)N1CCC(O)CC1,5.84
7,O=C(NCC1(c2cccs2)CCCCC1)N1CCOC(CO)C1 (stereo not given),0.75
8,CCCc1csc(-c2ccc(S(C)(=O)=O)cc2)n1,-2.69
9,O=C(c1cnc(-c2ccco2)s1)N1CCOc2ncccc21,7.48
10,COCCOc1ccc(NC(=O)N(C(C)C)C2CC2)cn1,-9.59
11,O=C(NCC1CC(=O)N(CCc2ccccc2)C1)c1ccon1 (stereo not given),-5.22
12,O=C(CCc1ccco1)NCC1CCCN1c1cccnn1 (stereo not given),-10.8
13,CC(C)(C)OC(=O)NCC1CCN(C(=O)c2ccccc2O)CC1,8.53
14,Cc1cc(NCCn2cccn2)n2ncnc2n1,-2.27
15,CC1CCCN(C(=O)Cn2cc(I)cn2)C1 (stereo not given),0.106
16,CCc1ccc(C(=O)Nc2cccc(CN3CCCC3C(N)=O)c2)cc1 (stereo not given),-0.268
17,Cc1cc(NC(=O)NC2CCCc3c2cnn3CCO)n(C)n1 (stereo not given),-15.7
18,COc1cc2c(nn1)CCN(CC(O)COc1ccc(C#N)cc1)C2 (stereo not given),-2.19
19,Cc1ncc2c(n1)CN(C(C(N)=O)c1ccccc1)CC2 (stereo not given),0.66
20,N#CCCN(CCC#N)C(=O)CN(C1CC1)C1CCc2ccccc21 (stereo not given),5.92
21,O=C(NC1CCN(c2ccccc2OC(F)F)C1)c1c[nH]nn1 (stereo not given),-2.54
22,CCC1CN(C(=O)c2csc(-c3cnn(C)c3)n2)CCO1 (stereo not given),-23.2

row,Structure (SMILES),cytotoxicity at 10 µM [%]
1,Cn1nnnc1SC1CCCN(c2ccccc2Cl)C1=O (stereo not given),3.71
2,O=C(COc1ccc2c(c1)CCC2)N1CCCC1c1ccc[nH]1 (stereo not given),6.54
3,CCN(Cc1cnn(C)c1)C(=O)c1cc2ccccc2c(=O)[nH]1,-7.94
4,O=C(Nc1ccccc1F)C1CSCN1C(=O)CCc1ccco1 (stereo not given),-4.31
5,N#Cc1ccc(NCCCOCC2CCOC2)c(F)c1 (stereo not given),1.1
6,Cc1cnn(CCNCc2ccc(OCC(N)=O)cc2)c1,-0.86
7,CCN(Cc1ccco1)C(=O)NCc1nnc2n1CCC2,-10.3
8,O=C(c1cc(Cl)c2c(c1)OCO2)N1CCN(c2nccs2)CC1,-3.6
9,Cc1cccc(S(=O)(=O)NCC(C)N2CCN(C)CC2)c1Cl (stereo not given),-4.52
10,O=C(Cc1c[nH]c2ccccc12)N1CCN(C(=O)c2ccoc2)CC1,-2.15
11,CN(Cc1nnc(C2CC2)n1C)C1CCN(CCc2cccs2)C1 (stereo not given),-8.71
12,CC(C)c1nc(CN(C)C2CCN(Cc3nc(C4CC4)no3)C2)no1 (stereo not given),-9.37
13,CCCOc1cc(C)ccc1NC(=O)NCCC(=O)N(C)C,-13.9
14,CC(=O)N1CCC2(CC1)C(=O)N(C)c1ccc(F)cc12,-116
15,COCC(=O)N1CC[C@H]2C[C@H](c3nc(C)no3)O[C@@H]2C1,-76.1
16,CC(CCn1cccn1)N1CCC(n2cc(C(C)(C)N)nn2)CC1 (stereo not given),-4.78
17,CCCNC(=O)N1CCCC2(CCC(=O)N(CCc3c[nH]cn3)C2)C1 (stereo not given),2.67
18,COc1cc(F)c(CN2CC[C@@](O)(C3CC3)[C@H](C)C2)cc1OC,0.0489
19,CCNC(=O)[C@@H]1C[C@H](n2cc(CC3CCCCC3)nn2)CN1,1.06
20,CCCc1cnc(C)nc1NCCc1nc(C)cc(=O)[nH]1,-5.1
21,O=C(NC1CC1)C1CNCCN1C(=O)CCOc1ccccc1 (stereo not given),2.08
22,O=C(c1ccc(-c2nc[nH]n2)cc1)N1CCOC(C(F)(F)F)C1 (stereo not given),-2.35

row,Structure (SMILES),cytotoxicity at 10 µM [%]
1,CC(C)C[C@@H](N)C(=O)N(C)Cc1csc(C(C)C)n1,-127
2,CCCN1CCCC2(CCN(S(=O)(=O)N3CCC(OC)CC3)C2)C1=O (stereo not given),1.48
3,CC(Cn1ccnc1)NCc1nncn1C1CCCCC1 (stereo not given),-4.54
4,Cc1nc[nH]c1CN1CCCC(CNC(=O)c2ccncn2)C1 (stereo not given),-0.334
5,COc1ccc(N2CCN(C(=O)CCn3nccc3C)CC2(C)C)cc1,57.1
6,COc1ccc(C(C(=O)O)N2CCC(Cn3cccn3)CC2)c(OC)n1 (stereo not given),-9.46
7,CN(C)CC(C)(C)Cn1cnc(-c2ccccc2)c1-c1cccc(O)c1,-5.53
8,CCc1ncc(CN2CCC(Oc3ccccc3OC)CC2)cn1,-8.17
9,CCN1CCN(C[C@@H]2CN(c3ncc(Cl)cc3Cl)C[C@@H]2CO)CC1,-6
10,Cc1ccc(N2CCN(C(=O)COc3ncccn3)CC2)nn1,-0.233
11,Cc1ccsc1C(CNC(=O)c1cc(=O)c2ccccc2[nH]1)N(C)C (stereo not given),-2.89
12,COc1cc(N2CCCC(c3nccn3CCN(C)C)C2)nc(N)n1 (stereo not given),-9.6
13,COc1cccc(C)c1C(=O)N1C[C@@H](CN(C)C)[C@@H](CO)C1,-10.4
14,COc1ccc(OCc2nc(C(=O)N3CC[C@H](O)[C@@H](O)C3)co2)cc1,-5.42
15,COCCNc1nc(C2CCCC2)nc2c1CCNCC2,-6.4
16,CC(C)c1nn(C)c(N(C)C)c1CNCC(O)c1ccccc1 (stereo not given),-1.83
17,CC(C)Oc1ccc(CNC(=O)CCN2C(=O)CCC2=O)cc1F,-7.27
18,Cc1nc(-c2ccc(Cl)s2)sc1C(=O)NC(C)(C)C(N)=O,-3.04
19,CC(C)c1noc(C(C)N2CCN(CCCN3CCCC3=O)CC2)n1 (stereo not given),-14.3
20,Cc1cc(CNc2ccccc2Cl)no1,-7.77
21,CC(C)(C)n1cc(C(=O)N2CCN(Cc3cccnc3)CC2)cn1,-7.51
22,CCc1nccn1C1CCCN(C(=O)c2ccc(NC3CC3)nc2)C1 (stereo not given),-11.3

row,Structure (SMILES),cytotoxicity at 10 µM [%]
1,Cc1noc(C)c1C(=O)NCC(c1ccsc1)N(C)C (stereo not given),-14.2
2,CCn1cnnc1CNC(=O)N(C)C(C)c1cccs1 (stereo not given),-15.9
3,CS(=O)(=O)NCCCNC(=O)NCc1ccccc1,-3.54
4,CCOc1c(Br)cc(/C=C/c2ncc(C(=O)O)s2)cc1OC,-1.26
5,CC(O)CN1CCC(CNCc2cccc(C(=O)N(C)C)c2)CC1 (stereo not given),-12.8
6,COc1ncccc1CNC(=O)c1cc(C)on1,-20.2
7,Cc1oc(C)c(C(=O)NCc2cccc(C(N)=O)c2)c1C,-15.8
8,CN(C)CCn1c(=O)n(C)c(=O)c2ccccc21,-1.48
9,Cc1ccc2c(c1)CCC2NCc1c(C)nn(CCO)c1C (stereo not given),11.2
10,Cc1noc(C)c1CN1C[C@H](OCC2CC2)[C@H]2COC[C@H]21,-5.78
11,CC(C)NCc1nc(-c2ccc3c(c2)OCO3)c[nH]1,6.24
12,O=C1Nc2ccccc2C12CCN(Cc1ccccn1)CC2,-3.45
13,CN(C)CCOCc1nnc2n1CCN(Cc1ccsc1)C2,3.02
14,COc1ccc(-c2n[nH]cc2CNC2CCN(C3CC3)CC2)cc1,1.75
15,Cc1noc(C)c1CN1CCCC2(CCN(C(=O)NC3CC3)C2)C1 (stereo not given),7.25
16,Cc1noc(C)c1CN1CCO[C@H]2CN(C3CCOCC3)C[C@H]21,-1.41
17,CCS(=O)(=O)N1C[C@@H]2CN(Cc3ccco3)CCO[C@@H]2C1,-122
18,Cc1cnc(C(=O)N2CCC3(CCN(Cc4ccccn4)C3=O)C2)cn1 (stereo not given),-140
19,CO[C@@H]1CCN(C(=O)Cc2ccsc2)[C@H]1Cc1cccnc1,6.9
20,Cn1cc(-n2cc3nc(N4CCOCC4)[nH]cc-3c2=O)cn1,7.36
21,COCCN1C(=O)[C@@H]2CC[C@H]1CN(c1nccc(C)n1)C2,9.73
22,CC(C)Cn1cc2nc(N3CCCC(C)C3)[nH]cc-2c1=O (stereo not given),2.22
